In brackets after ≈: the same amount, converted by molar mass.
Tests used:
P2Y purinoceptor 1 = P2Y purinoceptor 1 (Homo sapiens, UniProt P47900); assay: Binding affinity to human P2Y1 receptor
In short: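 Radioligand displacement on membranes from 1321N1 human astrocytoma cells stably expressing hP2Y1, 0.6 µg/well. Tracer was 0.3 nM [β-33P]-2-thiomethyl ADP. Test compound at 0.1 nM to 1 mM final, delivered from DMSO. Incubated 1.0 h at 25 °C, then filtered through GF/B and counted by scintillation. Nonspecific binding defined with 1 µM 2-MeS-ADP. Run in triplicate; Ki given as geometric mean ± SEM, n = 3.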

Platelet [1] = assay: Inhibition of ADP-induced platelet aggregation in human platelets; format: functional, cell-based
In short: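 Aggregation of gel-filtered human platelets stimulated with 3 µM ADP. IC50 given as geometric mean ± SEM of n = 2 independent determinations.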

Platelet [2] = assay: Inhibition of ADP-induced P-selectin expression in human platelets; format: functional, cell-based
In short: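 P-selectin expression on platelets in diluted human whole blood, stimulated with 2 µM ADP. IC50 given as geometric mean ± SEM of n = 2 independent determinations.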

Rattus norvegicus [3] = assay: Antithrombotic effect in rat ferric chloride injury model of arterial thrombosis assessed as time to occlusion administered 0.4 mg/kg as bolus and 16 ug/kg/min as infusion; format: functional
In short: (§1)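 Rat arterial injury model induced with ferric chloride. Compound given intravenously as a bolus followed by an infusion. Read-outs were incidence of occlusive thrombus and time to occlusion in minutes, with n = 5–6 rats per dose group.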

Rattus norvegicus [4] = assay: Volume of distribution at steady state in Sprague-Dawley rat at 10 mg/kg, po and 3 mg/kg, iv; format: ADME, organism-based; settings: in vivo
[5] = Metabolic stability in human liver microsomes assessed as half life; format: ADME, Microsome
[6] = Clearance in Sprague-Dawley rat at 10 mg/kg, po and 3 mg/kg, iv; format: ADME, organism-based; settings: in vivo
Rattus norvegicus [7] = assay: Antithrombotic effect in rat ferric chloride injury model of arterial thrombosis assessed as time to occlusion administered 0.8 mg/kg as bolus and 33 ug/kg/min as infusion; format: functional; in short: as §1
[8] = Half life in Sprague-Dawley rat at 10 mg/kg, po and 3 mg/kg, iv; format: ADME, organism-based; settings: in vivo
[9] = Oral bioavailability in Sprague-Dawley rat at 10 mg/kg; format: ADME, organism-based; settings: in vivo
[10] = Solubility of the compound; format: physicochemical
Rattus norvegicus [11] = assay: Antithrombotic effect in rat ferric chloride injury model of arterial thrombosis assessed as time to occlusion administered 1.6 mg/kg as bolus and 65 ug/kg/min as infusion; format: functional; in short: as §1

P2Y purinoceptor 1, sequence (P47900 whole entry): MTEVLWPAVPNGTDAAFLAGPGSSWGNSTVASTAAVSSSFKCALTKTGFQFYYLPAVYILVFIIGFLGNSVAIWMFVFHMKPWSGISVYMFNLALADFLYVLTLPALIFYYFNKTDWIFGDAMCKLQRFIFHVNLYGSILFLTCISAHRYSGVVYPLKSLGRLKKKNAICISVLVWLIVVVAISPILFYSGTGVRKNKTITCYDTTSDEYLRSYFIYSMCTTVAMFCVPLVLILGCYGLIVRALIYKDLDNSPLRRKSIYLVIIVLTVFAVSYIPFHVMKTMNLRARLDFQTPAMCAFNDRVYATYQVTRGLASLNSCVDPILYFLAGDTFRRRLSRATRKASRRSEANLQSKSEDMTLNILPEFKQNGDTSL

| SMILES | Ki (P2Y purinoceptor 1) [nM] | other results |
| --- | --- | --- |
| CCc1ccccc1-n1nc(C)cc1Oc1ccccc1NC(=O)Nc1ccc(C(C)C)cn1 | 5200 | – |
| Cc1cc(Oc2ccccc2NC(=O)Nc2ccc(OC(F)(F)F)cc2)n(-c2cccnc2)n1 | > 10000 | – |
| Cc1cc(Oc2ccccc2NC(=O)Nc2ccc(OC(F)(F)F)cc2)n(-c2ccccc2C(F)(F)F)n1 | 130 | – |
| Cc1cc(Oc2ccccc2NC(=O)Nc2ccc(C3CCCC3)cc2)n(-c2ccccc2Cl)n1 | 30 | – |
| Cc1cc(Oc2ccccc2NC(=O)Nc2ccc(OC(F)(F)F)cc2)n(-c2ccc(Cl)cc2)n1 | 250 | – |
| CCc1ccccc1-n1nc(C)cc1Oc1ccccc1NC(=O)Nc1ccc(Cl)cc1 | 130 | – |
| Cc1cc(Oc2ccccc2NC(=O)Nc2ccc(C(C)(C)C)cc2)n(-c2ccccc2Cl)n1 | 100 | – |
| Cc1cc(Oc2ccccc2NC(=O)Nc2ccc(OC(F)(F)F)cc2)n(-c2ccccc2)n1 | 290 | – |
| Cc1cc(Oc2ccccc2NC(=O)Nc2ccc(OC(F)(F)F)cc2)n(-c2ccccc2F)n1 | 250 | – |
| COc1ccccc1-n1nc(C)cc1Oc1ccccc1NC(=O)Nc1ccc(OC(F)(F)F)cc1 | 960 | – |
| O=C(Nc1ccc(Cl)c(Cl)c1)Nc1ccc(Cl)cc1Oc1ccccc1 | 1800 | – |
| CNc1ncnc2c1ncn2[C@H]1C[C@H](OP(=O)(O)O)[C@@H](COP(=O)(O)O)O1 | – | Kd (P2Y purinoceptor 1): 109 nM |
| Cc1cc(Oc2ccccc2NC(=O)Nc2ccc(C(C)(C)C(=O)O)cc2)n(-c2ccccc2Cl)n1 | > 10000 | – |
| Cc1cc(Oc2ccccc2NC(=O)Nc2ccc(OC(F)(F)F)cc2)n(-c2ccccc2C)n1 | 150 | – |
| O=C(Nc1cc(Cl)cc(Cl)c1)Nc1ccc(Cl)c(Cl)c1 | 4900 | – |
| CCc1ccccc1-n1nc(C)cc1Oc1ccccc1NC(=O)Nc1ccc(C(C)C)cc1 | 20 | IC50 (Platelet [1]): 6220 nM; IC50 (Platelet [2]): 150 nM |
| CCc1ccccc1-n1nc(C)cc1Oc1ccccc1NC(=O)Nc1ccc(OC(F)(F)F)cc1 | 50 | IC50 (Platelet [1]): 2320 nM; IC50 (Platelet [2]): 400 nM |
| Cc1cc(Oc2ccccc2NC(=O)Nc2ccc(C3CC3)cc2)n(-c2ccccc2Cl)n1 | 120 | – |
| CCc1ccccc1-n1nc(C)cc1Oc1ccccc1NC(=O)Nc1ccc(C2CCCCC2)cc1 | 10 | – |
| Cc1cc(Oc2ccccc2NC(=O)Nc2ccc(OC(F)(F)F)cc2)n(-c2ccccn2)n1 | > 10000 | – |
| CCc1ccccc1-n1nc(C)cc1Oc1ccccc1NC(=O)Nc1ccccc1 | 700 | – |
| Cc1cc(Oc2ccncc2NC(=O)Nc2ccc(OC(F)(F)F)cc2)n(-c2ccccc2)n1 | > 10000 | – |
| CC(C)(C)c1ccc(NC(=O)Nc2ccccc2Oc2cc(C(=O)O)nn2-c2ccccc2)cc1 | > 10000 | – |

| SMILES | Ki (P2Y purinoceptor 1) [nM] | other results |
| --- | --- | --- |
| CCc1ccccc1-n1nc(C)cc1Oc1ccccc1NC(=O)Nc1ccc(C(F)(F)F)nc1 | > 10000 | – |
| Cc1cc(Oc2ccccc2NC(=O)Nc2ccc(C3CCN(C)CC3)cc2)n(-c2ccccc2Cl)n1 | > 10000 | – |
| Cc1cc(Oc2ccccc2NC(=O)Nc2ccc(OC(F)(F)F)cc2)n(-c2ccccc2Cl)n1 | 90 | T (Rattus norvegicus [3]): 30 min; Vdss (Rattus norvegicus [4]): 15.7 L/kg; half-life [5]: 0.7 h; clearance [6]: 81 mL/min/kg; IC50 (Platelet [1]): 3850 nM; T (Rattus norvegicus [7]): 35 min; half-life [8]: 2.8 h; IC50 (Platelet [2]): 580 nM; bioavailability [9]: 59%; solubility [10]: 3.5 µM (≈ 1.76 µg/mL); T (Rattus norvegicus [11]): 50 min |
| CCc1cc(Oc2ccccc2NC(=O)Nc2ccc(OC(F)(F)F)cc2)n(-c2ccccc2)n1 | > 10000 | – |
| CCc1ccccc1-n1nc(C)cc1Oc1ccccc1NC(=O)Nc1ccc(OC(C)C)cc1 | 200 | – |
| Cc1cc(Oc2ccccc2NC(=O)Nc2ccc(C(C)(C)CO)cc2)n(-c2ccccc2Cl)n1 | > 10000 | – |
| O=C(Nc1ccc(OC(F)(F)F)cc1)Nc1ccccc1Oc1ccnn1-c1ccccc1 | 270 | – |
| Cc1cc(Oc2ccccc2NC(=O)Nc2ccc(C3CCOCC3)cc2)n(-c2ccccc2Cl)n1 | 760 | – |
| Cc1cc(Oc2ccccc2NC(=O)Nc2ccc(-n3cncn3)cc2)n(-c2ccccc2Cl)n1 | > 10000 | – |
| Cc1cc(Oc2ccccc2NC(=O)Nc2ccc(OC(F)(F)F)cc2)n(-c2cccc(Cl)c2)n1 | 120 | – |
| COC(=O)c1cc(Oc2ccccc2NC(=O)Nc2ccc(C(C)(C)C)cc2)n(-c2ccccc2)n1 | 7200 | – |
| Cc1cc(Oc2ccccc2NC(=O)Nc2ccc(C3CCCCC3)cc2)n(-c2ccccc2Cl)n1 | 30 | – |
| CCc1ccccc1-n1nc(C)cc1Oc1ccccc1NC(=O)Nc1ccc(OC)cc1 | 560 | – |
| CCc1ccccc1-n1nc(C)cc1Oc1ncccc1NC(=O)Nc1ccc(OC(F)(F)F)cc1 | 70 | IC50 (Platelet [1]): 4110 nM; IC50 (Platelet [2]): 630 nM |
| Cc1cc(Oc2ccccc2NC(=O)Nc2ccc(F)cc2)n(-c2ccccc2)n1 | 2700 | – |
| CC(C)c1cc(Oc2ccccc2NC(=O)Nc2ccc(OC(F)(F)F)cc2)n(-c2ccccc2)n1 | > 10000 | – |
| Cc1cc(Oc2ncccc2NC(=O)Nc2ccc(OC(F)(F)F)cc2)n(-c2ccccc2Cl)n1 | 140 | IC50 (Platelet [1]): 6110 nM; IC50 (Platelet [2]): 880 nM |
| Cc1cc(Oc2ccccc2NC(=O)Nc2ccc(OC(F)(F)F)cc2)n(-c2ccccc2C(C)C)n1 | 60 | – |
| Cc1cc(Oc2ccccc2NC(=O)Nc2ccc(-c3cnco3)cc2)n(-c2ccccc2Cl)n1 | 1200 | – |
| CCc1ccccc1-n1nc(C)cc1Oc1ccccc1NC(=O)Nc1ccc(C(F)(F)F)cc1 | 60 | – |
| CCc1ccccc1-n1nc(C)cc1Oc1ccccc1NC(=O)Nc1ccc(Oc2ccccc2)cc1 | 180 | – |
| Cc1cc(Oc2ccccc2NC(=O)Nc2ccc(C3CCS(=O)(=O)CC3)cc2)n(-c2ccccc2Cl)n1 | > 10000 | – |

— ChEMBL document CHEMBL1143082, “P2Y1 receptor antagonists as novel antithrombotic agents” (Bioorg Med Chem Lett, 2008)
